Several values for one entry are separate records, joined by “and”; a condition that tells them apart may be missing. Identical values can stand only once.
How the values were obtained:
M5076 [1] = experiment: Compound was evaluated in vivo for antitumor activity against M5076 after injecting the compound intravenously for percent T/C; assay type: functional, Mus musculus
P388 [2] = experiment: Compound was evaluated in vivo for antitumor activity after intraperitoneal administration against P388 (1313) for % increase in life span at an optimal dose of 1 mg/kg/injection; assay type: functional; conditions: Mus musculus, P388, ip
P388 [3] = experiment: Compound was evaluated in vivo for antitumor activity after intraperitoneal administration against P388 (1313) for tumor free survivors at an optimal dose of 0.2 mg/kg/injection; assay type: functional, Mus musculus
L1210 [4] = experiment: Compound was evaluated in vivo for antitumor activity after intraperitoneal administration against L1210(935) for tumor free survivors at an optimal dose of 0.2 mg/kg/injection at 1-4 day schedule.; assay type: functional, Mus musculus
Summary of the method: (§1)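 L1210 leukemia, maintained in DBA/2 mice, was given ip as 10⁵ cells on day 0 to F1 hybrid or strain-of-origin mice over 18 g, in groups of 8. Dosing was ip from day 1, and mortality was checked daily. Median day of death counts dying mice only. %ILS = 100×(treated − control median day of death)/control median. Tumor-free survivors were counted on day 60. Weight change is g/mouse at nadir.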

B16 [5] = experiment: Compound was evaluated in vivo for antitumor activity against B16 melanoma 2 after injecting the compound intravenously for toxicity related death.; assay type: functional, Mus musculus
[6] = Compound was evaluated in vivo for antitumor activity against mammary adenocarcinoma 16/C after injecting the compound intravenously for optimal dose; assay type: functional, Mus musculus
Summary of the method: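 30-60 mg tumor fragments implanted sc by trocar on day 0 into C57Bl/6-derived hosts (B16) or C3H/He-derived hosts (16/C). Drug given iv on days 6, 9 and 13 (B16) or 6, 9 and 12 (16/C), 10 mice per group. Tumors measured by caliper. T/C % taken from median tumor burden of treated vs control groups on day 15 (B16) or day 14 (16/C). Body weight change per mouse recorded at nadir.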

L1210 [7] = experiment: Compound was evaluated in vivo for antitumor activity after intraperitoneal administration against L1210(935) for median day of death at an optimal dose of 1 mg/kg/injection at 1 day schedule.; assay type: functional, Mus musculus; summary of the method: as §1
L1210 [8] = experiment: Compound was evaluated in vivo for antitumor activity after intraperitoneal administration against L1210(935)for change in body weight at an optimal dose of 0.1 mg/kg/injection at 1-4 day schedule.; assay type: functional, Mus musculus; summary of the method: as §1
P388 [9] = experiment: Compound was evaluated in vivo for antitumor activity after intraperitoneal administration against P388/L-PAM(14) for change in body weight at an optimal dose of 0.2 mg/kg/injection at 1,2,3,4 day schedule.; assay type: functional, Mus musculus
P388 [10] = experiment: Compound was evaluated in vivo for antitumor activity after intraperitoneal administration against P388/L-PAM(14) for mortality range at an optimal dose of 0.125 mg/kg/injection at 1,4,7,11 day schedule.; assay type: functional, Mus musculus
L1210 [11] = experiment: Compound was evaluated in vivo for antitumor activity after intraperitoneal administration against L1210(935) for median day of death at an optimal dose of 0.5 mg/kg/injection at 1,4,7,11day schedule.; assay type: functional, Mus musculus; summary of the method: as §1
B16 [12] = experiment: Compound was evaluated in vivo for antitumor activity against B16 melanoma 2 after injecting the compound intravenously for total dose.; assay type: functional, Mus musculus
L1210 [13] = experiment: Compound was evaluated in vivo for antitumor activity after intraperitoneal administration against L1210(935) for tumor free survivors at an optimal dose of 0.125 mg/kg/injection at 1,4,7,11 day schedule.; assay type: functional, Mus musculus; summary of the method: as §1
L1210 [14] = experiment: Compound was evaluated in vivo for antitumor activity after intraperitoneal administration against L1210(935) for median day of death at an optimal dose of 0.5 mg/kg/injection at 1 day schedule.; assay type: functional, Mus musculus; summary of the method: as §1
B16 [15] = experiment: Compound was evaluated in vivo for antitumor activity against B16 melanoma 1 after injecting the compound intravenously for percent T/C (value in parentheses indicates the day of evaluation); assay type: functional, Mus musculus
P388 [16] = experiment: Compound was evaluated in vivo for antitumor activity after intraperitoneal administration against P388 (1313) for mortality range at an optimal dose of 0.25 mg/kg/injection; assay type: functional, Mus musculus
P388 [17] = experiment: Compound was evaluated in vivo for antitumor activity after intraperitoneal administration against P388 (1313) for total dose at an optimal dose of 0.4 mg/kg/injection; assay type: functional, Mus musculus
L1210 [18] = experiment: Compound was evaluated in vivo for antitumor activity after intraperitoneal administration against L1210(935) for median day of death at an optimal dose of 0.25 mg/kg/injection at 1,4,7,11day schedule.; assay type: functional, Mus musculus; summary of the method: as §1
P388 [19] = experiment: Compound was evaluated in vivo for antitumor activity after intraperitoneal administration against P388/L-PAM(12) for change in body weight at an optimal dose of 0.75 mg/kg/injection; assay type: functional, Mus musculus
M5076 [20] = experiment: Compound was evaluated in vivo for antitumor activity against M5076 after injecting the compound intravenously for optimal dose; assay type: functional, Mus musculus
L1210 [21] = experiment: Inhibitory activity against L1210 cell growth; assay type: functional, cell-based; conditions: Mus musculus
Summary of the method: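 L1210 cells were grown in RPMI 1640 with 2 mM glutamine and 20% heat-inactivated horse serum at 37 °C under 5% CO2. Drug was added in DMSO (0.5% final) to exponential cells seeded at 0.8×10^5 cells/mL. Coulter counts were done in triplicate at 48 h. IC50 was taken from a regression of probit % growth inhibition against log dose, from one experiment.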

P388 [22] = experiment: Compound was evaluated in vivo for antitumor activity after intraperitoneal administration against P388/L-PAM(14) for tumor free survivors at an optimal dose of 0.5 mg/kg/injection at 1,4,7,11 day schedule on day 60; assay type: functional, Mus musculus
P388 [23] = experiment: Compound was evaluated in vivo for antitumor activity after intraperitoneal administration against P388 (1313) for median day of death at an optimal dose of 0.2 mg/kg/injection; assay type: functional, Mus musculus
P388 [24] = experiment: Compound was evaluated in vivo for antitumor activity after intraperitoneal administration against P388 (1313) for % increase in life span at an optimal dose of 0.4 mg/kg/injection; assay type: functional; conditions: Mus musculus, P388, ip
L1210 [25] = experiment: Compound was evaluated in vivo for antitumor activity after intraperitoneal administration against L1210(935)for % increase in life span at an optimal dose of 0.25 mg/kg/injection at 1,4,7,11day schedule.; assay type: functional; conditions: Mus musculus, L1210, ip; summary of the method: as §1
P388 [26] = experiment: Compound was evaluated in vivo for antitumor activity after intraperitoneal administration against P388/L-PAM(14) for mortality range at an optimal dose of 0.5 mg/kg/injection at 1,4,7,11 day schedule.; assay type: functional, Mus musculus
P388 [27] = experiment: Compound was evaluated in vivo for antitumor activity after intraperitoneal administration against P388/L-PAM(12) for median day of death at an optimal dose of 0.75 mg/kg/injection; assay type: functional, Mus musculus
P388 [28] = experiment: Compound was evaluated in vivo for antitumor activity after intraperitoneal administration against P388/L-PAM(14) for total dose at an optimal dose of 0.4 mg/kg/injection at 1,2,3,4 day schedule.; assay type: functional, Mus musculus
P388 [29] = experiment: Compound was evaluated in vivo for antitumor activity after intraperitoneal administration against P388/L-PAM(14) for median day of death at an optimal dose of 0.5 mg/kg/injection at one day schedule.; assay type: functional, Mus musculus
B16 [30] = experiment: Compound was evaluated in vivo for antitumor activity against B16 melanoma 2 after injecting the compound intravenously median tumor burden; assay type: functional, Mus musculus
L1210 [31] = experiment: Compound was evaluated in vivo for antitumor activity after intraperitoneal administration against L1210(935)for change in body weight at an optimal dose of 0.2 mg/kg/injection at 1-4 day schedule.; assay type: functional, Mus musculus; summary of the method: as §1

SMILES: CN(C)CCCNc1ncnc2c1C(=O)C(N1CC1)=C(N1CC1)C2=O
- T/C (M5076 [1]): 58%
- ILS at 1 mg/kg (P388 [2]): 70%
- Survivors (P388 [3]): 0
- Survivors (L1210 [4]): 1
- Toxicity (B16 [5]): 0
- Optimal dose [6]: 0.4 mg/kg and 0.2 mg/kg
- Median day of death (L1210 [7]): 14
- Change in body weight (L1210 [8]): 0.4 g mouse-1
- Change of weight (P388 [9]): 1.7 g mouse-1
- Mortality (P388 [10]): 27 days
- Median day of death (L1210 [11]): 14
- Total dose (B16 [12]): 1.8 mg/kg
- Survivors (L1210 [13]): 0
- Median day of death (L1210 [14]): 14
- T/C (B16 [15]): 76%
- Mortality (P388 [16]): 27 days
- Optimal dose (P388 [17]): 1.6 mg/kg
- Median day of death (L1210 [18]): 13
- Change in body weight (P388 [19]): -1 g mouse-1
- Optimal dose (M5076 [20]): 1 mg/kg
- IC50 (L1210 [21]): 0.00102 µg/mL and 2.7 nM
- Survivors (P388 [22]): 0
- Median day of death (P388 [23]): 19.5
- ILS at 0.4 mg/kg (P388 [24]): 91%
- ILS at 0.25 mg/kg (L1210 [25]): 18%
- Mortality (P388 [26]): 32 days
- Median day of death (P388 [27]): 15.5
- Total dose (P388 [28]): 1.6 mg/kg
- Median day of death (P388 [29]): 18
- Tumor burden (B16 [30]): 27 mg
- Change in body weight (L1210 [31]): 0.4 g mouse-1

Source: ChEMBL document CHEMBL1125740, “Heterocyclic quinones. 17. A new in vivo active antineoplastic drug: 6,7-bis(1-aziridinyl)-4-[[3-(N,N-dimethylamino)propyl]amino]-5,8- quinazolinedione” (J Med Chem, 1991)
